m-calpain inh: blocks pig calpain II enzyme activity; purified calpain II, fluorogenic peptide substrate, 30 min; inhibition, % at 16 µM; 220,000 tested, 0.37% active;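 active means inhibition above about 50%, limit read from the data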
FXIIa inh 1536: inhibitors of human coagulation factor XIIa. P00748. purified FXIIa, Boc-QGR-AMC fluorogenic substrate, 2 h. inhibition, % at 5 µM. 220,000 tested, 0.3% active. AID 800; in the data active means inhibition above about 40%;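 further: 0% = enzyme with no compound and 100% = blank without enzyme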
FXIa inh 1536: blocks human coagulation factor XIa protease activity | inhibition, % at 5 µM | 220,000 tested, 0.14% active | purified FXIa, Boc-Glu-Ala-Arg-AMC fluorogenic substrate;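 active means inhibition of at least 40%; inactive means inhibition below 40%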;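 further: fluorescence of freed AMC excited at 355 nm; 0% = enzyme without compound and 100% = no enzyme blank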
hK5 inh: kallikrein 5 (human) inhibition; recombinant hK5, fluorogenic AMC substrate cleavage; inhibition, % at 5 µM; 210,000 tested, 0.59% active;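 active means inhibition of 40% or more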;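 further: 0% = enzyme controls without compound and 100% = no-enzyme blanks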
Target sequence (Q9Y337 67-293 limits assumed): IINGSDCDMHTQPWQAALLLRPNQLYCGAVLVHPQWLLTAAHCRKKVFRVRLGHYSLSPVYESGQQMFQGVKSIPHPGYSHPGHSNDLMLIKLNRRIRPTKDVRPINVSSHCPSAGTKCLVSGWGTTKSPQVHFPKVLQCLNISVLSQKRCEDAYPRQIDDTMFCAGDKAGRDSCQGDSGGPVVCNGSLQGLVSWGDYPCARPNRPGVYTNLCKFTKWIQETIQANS
Thrombin inh: inhibitors of human thrombin; alpha-thrombin, Boc-VPR-AMC fluorogenic substrate cleavage; AID 1046; 220,000 tested, 0.26% active; inhibition, % at 5 µM; P00734;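 active means inhibition at or above 40%; inactive means inhibition below 40%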;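 further: 0% = enzyme with no compound and 100% = wells without enzyme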
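Material: human alpha-thrombin protein. Incubation: reaction at ambient temperature. Technique: fluorescence of released AMC, ex 355 nm, em 460 nm. Control set: no-compound enzyme wells and no-enzyme blanks. Also added: Boc-VPR-AMC substrate, 15 µM final. Buffer or medium: pH 7.5 Tris (50 mM) with NaCl 150 mM, Tween 20 0.05%.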
* marks the source's active call; other numbers are inactive results. Hits are enriched below; roughly 1.4% of the tested compounds scored in any of these assays.

`CC(=O)n1nc(-c2cccnc2)nc1NCc1cccs1` gave m-calpain inh 34.1, FXIIa inh 1536 8.2, FXIa inh 1536 1.5 and hK5 inh 1.7.
`O=C(CCCSc1nc2ccccc2c(=O)[nH]1)c1ccc(F)cc1` gave m-calpain inh -1.7, FXIIa inh 1536 5.2, FXIa inh 1536 5.7 and hK5 inh -0.9.
Screening O=C(O)c1cn(C2CC2)c2cc(N3CCN(S(=O)(=O)c4ccc5c(c4)OCCO5)CC3)c(F)cc2c1=O returned m-calpain inh -180.4, FXIa inh 1536 -3.1, hK5 inh -2.6 and Thrombin inh -1.5.
`Cc1ccc(-c2nn(-c3ccccc3)cc2/C=N/NS(=O)(=O)c2ccccc2)cc1` gave m-calpain inh -71.0, FXIIa inh 1536 45.3*, FXIa inh 1536 26.4, hK5 inh -12.3 and Thrombin inh 1.8.
Screening c1csc(CSc2nc3ccccc3s2)c1 returned m-calpain inh -23.3, FXIIa inh 1536 7.8, FXIa inh 1536 -5.7, hK5 inh -13.1 and Thrombin inh 3.7.
`CCn1nc(C)c([N+](=O)[O-])c1C(=O)NNC(=O)c1ccccc1Cl` gave m-calpain inh -20.3, FXIIa inh 1536 9.9, FXIa inh 1536 -4.4, hK5 inh -6.7 and Thrombin inh 4.9.
Screening COc1ccc(C(=O)NC(C)c2nnc(SCC(=O)Nc3nc(C)cs3)n2C)cc1 (stereo unspecified) returned m-calpain inh 27.8, FXIIa inh 1536 39.8, FXIa inh 1536 13.9, hK5 inh -11.9 and Thrombin inh -6.7.
For COc1ccccc1C(=O)n1nc(-c2ccccc2)nc1NCc1ccco1 the results were m-calpain inh -28.4, FXIIa inh 1536 13.1, FXIa inh 1536 4.8, hK5 inh -4.6 and Thrombin inh 85.1*.
CCNc1nc(NC(C)C)nc(OCCNS(=O)(=O)c2cc(C)ccc2C)n1 was read as m-calpain inh 9.9, FXIIa inh 1536 14.1, FXIa inh 1536 8.7, hK5 inh -4.4 and Thrombin inh -1.4.
Cc1c(Cl)cn2c(=O)cc(CN(C)Cc3nc4ccccc4c(=O)[nH]3)nc2c1Cl was read as m-calpain inh 5.1, FXIIa inh 1536 9.3, FXIa inh 1536 4.2, hK5 inh 10.0 and Thrombin inh 1.8.
For O=C(O)c1ccc(OCC(F)(F)F)nc1 the results were m-calpain inh 12.1, FXIIa inh 1536 7.4, FXIa inh 1536 3.8, hK5 inh 1.0 and Thrombin inh -0.4.
For Clc1ccc(-c2cc(-c3nnc4n3CCCCC4)c3ccccc3n2)cc1 the results were m-calpain inh -9.3, FXIIa inh 1536 12.1, FXIa inh 1536 1.0, hK5 inh -3.2 and Thrombin inh -2.4.
O=C1OCC2OC(O)C(O)C(O)C2OC(=O)c2cc(O)c(O)c(O)c2-c2c(O)c(O)c3oc(=O)c4c(c(O)c(O)c5oc(=O)c2c3c54)-c2c1cc(O)c(O)c2O (stereo unspecified) was read as m-calpain inh 38.6, FXIIa inh 1536 -3.1, FXIa inh 1536 59.1*, hK5 inh 22.8 and Thrombin inh -4.1.
Screening O=c1c2ccccc2nnn1CSc1nnc(COc2ccc(Cl)cc2)n1Cc1ccco1 returned m-calpain inh 21.0, FXIIa inh 1536 18.5, FXIa inh 1536 1.0, hK5 inh 48.0* and Thrombin inh 1.4.
CC(C)Nc1nc(C#N)nc(NC(C)C)n1 was read as m-calpain inh 13.8, FXIIa inh 1536 6.2, FXIa inh 1536 1.6, hK5 inh 97.2* and Thrombin inh 102.3*.
CCOC(=O)N1CCN(S(=O)(=O)c2ccc(Br)s2)CC1 was read as m-calpain inh 5.4, FXIIa inh 1536 16.0, FXIa inh 1536 6.0, hK5 inh 7.0 and Thrombin inh 2.7.
`C/C(=N\NC(=S)NC1CCCCC1)c1ccc(OC(F)F)cc1OC(F)F` gave m-calpain inh 53.9*, FXIIa inh 1536 8.8, FXIa inh 1536 -0.1, hK5 inh 6.8 and Thrombin inh -4.0.
Screening Nc1c(C(=O)Nc2ccc(Cl)c(Cl)c2)sc2nc(-c3cccnc3)ccc12 returned m-calpain inh 27.3, FXIIa inh 1536 11.3, FXIa inh 1536 9.4, hK5 inh 48.5* and Thrombin inh 4.5.
`CCn1c(SCC(=O)Nc2nccs2)nnc1-c1ccccc1` gave m-calpain inh 2.2, FXIIa inh 1536 5.8, FXIa inh 1536 5.9, hK5 inh 40.7* and Thrombin inh 3.7.
`CC(C)=NOCc1ccc(-c2cn([C@@H]3COC[C@H]3O)nn2)cc1` gave m-calpain inh -14.5, FXIIa inh 1536 13.4, FXIa inh 1536 -0.2, hK5 inh -7.9 and Thrombin inh -2.0.
COc1ccc(S(=O)(=O)CCc2nnc(NC(=O)c3cccs3)s2)cc1 was read as m-calpain inh 3.3, FXIIa inh 1536 22.5, FXIa inh 1536 0.0, hK5 inh 0.8 and Thrombin inh 77.1*.
For COC(=O)Cc1c(C)nc2nc(-c3ccc(C)cc3)[nH]n2c1=O the results were m-calpain inh 4.7, FXIIa inh 1536 40.2*, FXIa inh 1536 8.0, hK5 inh 6.0 and Thrombin inh -0.4.
CC(=O)N(C)c1ccc(NC(=S)NCC(C)C)cc1 was read as m-calpain inh 19.9, FXIIa inh 1536 11.0, FXIa inh 1536 2.2 and Thrombin inh -2.2.
Cn1c(SCC(=O)c2ccccc2)nnc1-c1cnccn1 was read as m-calpain inh -26.4, FXIIa inh 1536 16.2, FXIa inh 1536 -4.8, hK5 inh -6.1 and Thrombin inh 2.9.
For COc1ccc(CNC(=O)NC(C)(C)c2cccc(C(C)(C)NC(=O)NCc3ccc(OC)cc3)c2)cc1 the results were m-calpain inh 29.9, FXIIa inh 1536 30.1, FXIa inh 1536 8.7, hK5 inh 44.1* and Thrombin inh 15.5.
COc1ccc(C(=O)Nc2ccccc2C(=O)O)cc1Cl was read as m-calpain inh 19.9, FXIIa inh 1536 28.3, FXIa inh 1536 12.4, hK5 inh 46.6* and Thrombin inh 24.3.
For NC(=O)N/N=C/C=C/c1ccccc1 the results were m-calpain inh 16.7, FXIIa inh 1536 12.6, FXIa inh 1536 16.2, hK5 inh 17.1 and Thrombin inh 42.4*.
Screening CCOC(=O)CSc1nc(=O)n2cccc(C)c2n1 returned m-calpain inh -13.8, FXIIa inh 1536 5.4, FXIa inh 1536 2.9, hK5 inh 0.8 and Thrombin inh 1.4.
For CCn1c(-c2c(Cl)c(C)nn2C)n[nH]c1=S the results were m-calpain inh 19.5, FXIIa inh 1536 16.9, FXIa inh 1536 -0.3, hK5 inh 55.5* and Thrombin inh 15.9.
C=CCOC(=O)C1=C(C)Nc2[nH]c(=O)[nH]c(=O)c2C1c1ccccc1 (stereo unspecified) was read as m-calpain inh 41.0, FXIIa inh 1536 25.0, FXIa inh 1536 67.3*, hK5 inh 18.5 and Thrombin inh 10.2.
Screening COc1c(Cl)cc(C(=O)Nc2ccccc2-c2ccccc2)cc1Cl returned m-calpain inh 53.7*, FXIIa inh 1536 13.1, FXIa inh 1536 -5.2, hK5 inh 31.0 and Thrombin inh 2.8.
For CC(NC(=O)CCCCCN1C(=O)c2ccccc2C1=O)c1ccc2c(c1)CCCC2 (stereo unspecified) the results were m-calpain inh 57.2*, FXIIa inh 1536 -4.4, FXIa inh 1536 -1.1, hK5 inh 4.1 and Thrombin inh -9.0.
